Assay outcomes as filed in PubChem.
In the library only some 2.3% were active in any assay of this set; here they are far more common.
ROMK mod: ROMK potassium channel modulators, primary screen, cell-based, thallium flux, MLSMR library; Tet-inducible ROMK, thallium flux fluorescence; actives lie on both sides; B-score at 10 µM; actives 2% (n = 130,000); AID 1918, 2009;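 active = signal ratio slope over the read window, or its plate-corrected B-score, at least 3 SD from the plate mean, either direction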;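 note: B-score of the F/F0 ratio slope over 7 to 12 s after thallium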
sdo1 growth: growth rescue of sdo1-depleted yeast, primary screen, S. cerevisiae, bone marrow failure model; z-score at 10 µM; actives 0.21% (n = 140,000); AID 817, 2007; S. cerevisiae sdo1-depleted JHY4D growth rescue, OD600 30 h; hits give high values; pdr5 snq2 efflux-pump mutant strain;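 active = z-score above 3 at both the 24 hr and the 30 hr optical density reads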;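 note: z-score against mean and SD of all compound wells on the same plate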
Autophagy HCS: autophagy modulators in MEF cells, primary screen, imaging, high-content, MEF GFP-LC3. AID 463193, 2010. actives 0.98% (n = 190,000). MEF GFP-LC3 puncta imaging; test concentration mostly 10 µM. calls only at 10 µM (by protocol);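 active = percentage of spot-positive cells more than 3 SD above its plate mean, without a fluorescence outlier flag or 80% toxicity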;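 note: spot-positive cell cutoff set from DMSO-treated cells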
ABCB1 inh: ABCB1 efflux pump inhibitors, primary screen, cell-based, multiplex, flow cytometry, ABCG2 counter-screen | ATP-dependent translocase ABCB1 (Homo sapiens), P08183 | CCRF-Adr cells, JC-1 efflux | inhibition, % at 6.6 µM | actives 0.067% (n = 190,000); in the data active = inhibition above about 40%;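 note: 0% = vehicle and 100% = reference inhibitor; higher value means more JC-1 retained so stronger ABCB1 efflux block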
Target sequence (P08183 whole entry, looked up): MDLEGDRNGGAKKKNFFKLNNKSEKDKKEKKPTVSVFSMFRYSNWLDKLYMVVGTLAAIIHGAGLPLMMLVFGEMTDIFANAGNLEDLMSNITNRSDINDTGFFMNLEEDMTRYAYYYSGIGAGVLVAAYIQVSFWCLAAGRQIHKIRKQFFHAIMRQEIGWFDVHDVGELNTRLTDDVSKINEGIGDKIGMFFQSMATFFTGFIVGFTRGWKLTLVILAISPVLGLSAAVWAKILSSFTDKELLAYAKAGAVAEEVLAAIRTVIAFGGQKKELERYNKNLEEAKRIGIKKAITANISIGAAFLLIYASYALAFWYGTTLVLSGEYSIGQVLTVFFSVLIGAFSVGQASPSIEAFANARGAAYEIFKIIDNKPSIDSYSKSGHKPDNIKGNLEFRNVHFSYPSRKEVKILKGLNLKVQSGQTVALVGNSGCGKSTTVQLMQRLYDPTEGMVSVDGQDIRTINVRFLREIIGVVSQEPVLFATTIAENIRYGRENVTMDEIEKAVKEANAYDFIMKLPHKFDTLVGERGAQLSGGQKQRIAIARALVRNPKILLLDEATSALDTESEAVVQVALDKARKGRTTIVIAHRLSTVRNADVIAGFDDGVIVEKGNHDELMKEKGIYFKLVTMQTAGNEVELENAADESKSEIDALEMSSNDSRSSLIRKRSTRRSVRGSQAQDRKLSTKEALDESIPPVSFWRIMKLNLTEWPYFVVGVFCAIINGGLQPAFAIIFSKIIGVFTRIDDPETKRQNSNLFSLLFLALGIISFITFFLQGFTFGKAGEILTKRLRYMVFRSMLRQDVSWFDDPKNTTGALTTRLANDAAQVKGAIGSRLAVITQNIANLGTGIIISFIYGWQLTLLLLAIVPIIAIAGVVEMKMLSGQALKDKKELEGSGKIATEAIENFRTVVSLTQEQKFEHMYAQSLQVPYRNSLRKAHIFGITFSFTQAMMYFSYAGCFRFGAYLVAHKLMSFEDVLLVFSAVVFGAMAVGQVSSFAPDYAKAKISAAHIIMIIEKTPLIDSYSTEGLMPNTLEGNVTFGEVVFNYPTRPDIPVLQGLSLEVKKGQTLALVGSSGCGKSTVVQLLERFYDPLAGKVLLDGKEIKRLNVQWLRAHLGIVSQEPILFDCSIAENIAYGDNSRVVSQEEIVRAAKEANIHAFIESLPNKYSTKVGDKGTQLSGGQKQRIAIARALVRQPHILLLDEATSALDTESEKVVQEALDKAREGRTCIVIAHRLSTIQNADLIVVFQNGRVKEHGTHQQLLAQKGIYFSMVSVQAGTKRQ
ABCG2 inh: ABCG2 efflux pump inhibitors, primary screen, multiplex with ABCB1, IgMXP3 cells, flow cytometry. inhibition, % at 6.6 µM. Broad substrate specificity ATP-binding cassette transporter ABCG2 (Homo sapiens), Q9UNQ0. JC-1 efflux. actives 0.1% (n = 190,000);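 active = inhibition above 80%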;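 note: 0% = DMSO and 100% = nicardipine control wells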
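material = IgMXP3 (ABCG2) plus far-red-tagged CCRF-Adr (ABCB1) cells | amount = 3 million cells/mL, equal mix of both lines | also added = JC-1 transporter substrate | dosing = one concentration, 6.6 µM final | schedule = 10 min at 25 °C | measured by = flow cytometric JC-1 green MFI at 530 nm | read-out basis = percent efflux inhibition, scaled nicardipine 100% to DMSO 0%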
Ins promoter up: insulin promoter activators in MIN6 cells, imaging, high-content screening, mouse beta cells | MIN6 insulin promoter-GFP reporter; hits give high values | AID 1625, 2009 | actives 0.3% (n = 190,000) | z-score at 5 µM;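 active = z-score above 3 at 5 µM with at least 500 cells counted in the well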
* = called active by the depositor; i = inactive; ? = inconclusive; . = no result given; + = active, no number.

SMILES	ROMK mod	sdo1 growth	Autophagy HCS	ABCB1 inh	ABCG2 inh	Ins promoter up
O=C(COc1ccc([N+](=O)[O-])cc1)N/N=C/c1cc([N+](=O)[O-])ccc1N1CCOCC1	.	0.93	i	0	2	-0.08
Cc1ccsc1/C=N/NC(=O)c1ccc(Cn2cc(Br)cn2)o1	-1.3	0.7	+	0	0	-0.08
CC1=CC(=C2C(=O)c3ccccc3C2=O)C=C(C)O1	.	-0.1	i	1	11	0.57
O=C1c2ccccc2C(=O)N1CCSc1nc2ccccc2c(=O)n1CCCN1CCOCC1	-0.15	.	i	6	27	0.21
Cc1cc(CNC(=O)Cc2ccccc2)c2ccccc2n1	.	.	+	1	8	-0.19
CCOC(=O)C1(CCc2ccccc2)CCN(C(=O)CCn2cncn2)CC1	.	.	i	2	6	0.71
Cc1ccc(C)c2[nH]c(=O)c(CN(CC3CCCO3)S(=O)(=O)c3ccc4c(c3)OCCO4)cc12 (stereo not drawn)	-1.5	0.45	+	2	4	1.8
COc1ccc(NC(=O)c2ccccc2NS(=O)(=O)c2ccc(C)cc2)c([N+](=O)[O-])c1	-0.008	0.52	i	0	-1	-0.14
O=C(N/N=C/C(Br)=C/c1ccccc1)c1n[nH]c2c1CCC2	1.9	-0.94	+	.	.	?
O=C(Nc1ccc2c(c1)nc1n2CCSC1)c1ccco1	.	-1.7	+	1	5	-0.68
COc1ccc(/C=C2\CC/C(=C\c3ccc(OC)cc3OC)C2=O)c(OC)c1	-2.7*	.	i	2	9	.
O=C(NCCc1ccc(Cl)cc1)Nc1ccc(Cl)cc1	1.5	.	.	.	.	-0.04
Cn1nccc1NC(=O)COCC(=O)O	.	.	.	.	.	0.84
CCOc1ccc(C2C(C(=O)c3cccs3)=C(O)C(=O)N2Cc2cccnc2)cc1 (stereo not drawn)	-0.45	.	+	0	0	-0.48
Cc1ccc(N(C(=O)c2ccc(S(=O)(=O)N3CCOCC3)cc2)C2C=CS(=O)(=O)C2)cc1 (stereo not drawn)	.	-0.34	i	1	5	0.86
S=c1[nH]nc(-c2ccccc2)n1CC1CCCO1 (stereo not drawn)	.	0.94	i	1	1	3.1*
COc1ccc(C2C(C(=O)N3CCOCC3)CCC(=O)N2c2ccc(OC)cc2)cc1 (stereo not drawn)	-0.018	-0.39	i	0	1	3.7*
O=C(Cn1c(=O)oc2ccccc21)N1CCOCC1	0.56	.	i	0	1	0.35
COc1ccc2cc(/C=N/NC(=O)CN(c3ccccc3C)S(=O)(=O)c3ccccc3)c(Cl)nc2c1	.	-0.19	+	0	-3	1.7
CC1CC(C)CN(C(=O)CNS(=O)(=O)c2ccc(Br)s2)C1 (stereo not drawn)	.	-2.1	i	1	5	-0.11
COC(C[C@@H](O)[C@@H](C)[C@@H](O)COCc1ccccc1)OC	.	.	.	.	.	-0.28
CCOc1ccc(OCCCCn2ccnc2)cc1	0.26	0.46	i	0	0	3.5*
C/C(=N\NC(=O)c1ccc([N+](=O)[O-])cc1)c1cc2ccccc2oc1=O	.	0.34	i	0	12	-0.16
O=[N+]([O-])c1ccc(/C=C/C2=NN(c3ccccc3)C(c3ccco3)C2)cc1 (stereo not drawn)	-0.95	1.1	?	+	+	0.77
CSc1nsc(/C=C/Nc2ccc(C)cc2)c1C#N	-1.2	-0.53	i	1	2	3.5*
CC(=O)c1cc(C#N)c(N2CCOCC2)nc1C	-0.3	.	i	0	1	0.67
COc1ccc(C2(c3ccc(OC(C)=O)cc3OC(C)=O)CC(c3ccccc3)NC(=S)N2)cc1 (stereo not drawn)	-0.19	.	i	-2	-12	-0.93
